Laboratory results taken from ChEMBL document CHEMBL3400013, “Synthesis and biological activity evaluation of hydrazone derivatives based on a Tröger's base skeleton” (Bioorg Med Chem, 2015).
Active and inactive are the calls of the source. No cut-off for these calls is given here.

Assays:
Nucleic Acid [1] = experiment: Binding affinity to DNA (unknown origin) assessed as DNA intercalation by UV-visible spectrophotometry in presence of Fe3+; type: nucleic-acid assay
BJ [2] = experiment: Selectivity index, ratio of IC50 for human BJ cells to IC50 for human CCRF-CEM cells; type: functional; details: pooled result: one value given for 2 cell lines, strains, targets or settings
K562 [3] = experiment: Selectivity index, ratio of IC50 for human MRC5 cells to IC50 for human K562 cells; type: functional
BJ [4] = experiment: Selectivity index, ratio of IC50 for human BJ cells to IC50 for human K562-TAX cells; type: functional
A549 [5] = experiment: Selectivity index, ratio of IC50 for human BJ cells to IC50 for human A549 cells; type: functional
A549 [6] = experiment: Selectivity index, ratio of IC50 for human MRC5 cells to IC50 for human A549 cells; type: functional
BJ [7] = experiment: Selectivity index, ratio of IC50 for human BJ cells to IC50 for human HCT116 cells; type: functional
HCT-116 [8] = experiment: Selectivity index, ratio of IC50 for human MRC5 cells to IC50 for human HCT116 cells; type: functional
BJ [9] = experiment: Selectivity index, ratio of IC50 for human BJ cells to IC50 for human p53-/- HCT116 cells; type: functional
HCT-116 [10] = experiment: Selectivity index, ratio of IC50 for human MRC5 cells to IC50 for human p53-/- HCT116 cells; type: functional
[11] = Cytostatic activity against human CEM-DNR cells after 72 hrs by MTT assay; type: functional, cell-based
Method in brief: (§1)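 Cells were seeded at 25,000–30,000 per well and pre-incubated for 24 h at 37°C in 5% CO2. Four-fold compound dilutions were added in duplicate and incubated for 72 h. MTT was added for 1–4 h, and formazan was dissolved in 10% aq SDS (pH 5.5) overnight at 37°C. OD was read at 540 nm. IC50 came from dose-response curves, mean ± SD of eight independent experiments.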

K562 [12] = experiment: Cytostatic activity against human K562 cells after 72 hrs by MTT assay; type: functional, cell-based; details: K562, 72 h; method in brief: as §1
[13] = Cytostatic activity against human HCT116 cells after 72 hrs by MTT assay; type: functional, cell-based; details: HCT-116, 72 h; method in brief: as §1
[14] = Cytostatic activity against human p53-/- HCT116 cells after 72 hrs by MTT assay; type: functional, cell-based; details: HCT-116, 72 h; method in brief: as §1
CCRF-CEM [15] = experiment: Induction of apoptosis in human CCRF-CEM cells assessed as apoptotic cells at IC50 after 24 hrs by propidium iodide staining-based flow cytometry; type: functional
Method in brief: (§2)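 Cells were then fixed in 70% ethanol, washed in hypotonic citrate buffer, treated with RNase (50 µg/mL) and stained with propidium iodide. Flow cytometry used a 488 nm laser. Apoptosis was scored as the percentage of particles with propidium content below G0/G1.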

CCRF-CEM [16] = experiment: Induction of apoptosis in human CCRF-CEM cells assessed as apoptotic cells at 5 times IC50 after 24 hrs by propidium iodide staining-based flow cytometry; type: functional; method in brief: as §2
CCRF-CEM [17] = experiment: Cell cycle arrest in human CCRF-CEM cells assessed as accumulation at G0/G1 phase at 5 times IC50 after 24 hrs by propidium iodide staining-based flow cytometry; type: functional; method in brief: as §2
CCRF-CEM [18] = experiment: Cell cycle arrest in human CCRF-CEM cells assessed as accumulation at S phase at IC50 after 24 hrs by propidium iodide staining-based flow cytometry; type: functional; method in brief: as §2
CCRF-CEM [19] = experiment: Cell cycle arrest in human CCRF-CEM cells assessed as accumulation at G2/M phase at IC50 after 24 hrs by propidium iodide staining-based flow cytometry; type: functional; method in brief: as §2
CCRF-CEM [20] = experiment: Cell cycle arrest in human CCRF-CEM cells assessed as accumulation at G2/M phase at 5 times IC50 after 24 hrs by propidium iodide staining-based flow cytometry; type: functional; method in brief: as §2
CCRF-CEM [21] = experiment: Induction of apoptosis in human CCRF-CEM cells assessed as mitotic cells at IC50 after 24 hrs by pH3Ser10+ labeling-based flow cytometry; type: functional
CCRF-CEM [22] = experiment: Induction of apoptosis in human CCRF-CEM cells assessed as mitotic cells at 5 times IC50 after 24 hrs by pH3Ser10+ labeling-based flow cytometry; type: functional
CCRF-CEM [23] = experiment: Induction of apoptosis in human CCRF-CEM cells assessed as inhibition of DNA synthesis at 5 times IC50 after 24 hrs by propidium iodide/BrdU staining by flow cytometry; type: functional; design: scale not given: the % may be the effect or the level left
CCRF-CEM [24] = experiment: Induction of apoptosis in human CCRF-CEM cells assessed as inhibition of RNA synthesis at 5 times IC50 after 24 hrs by propidium iodide/BrU staining by flow cytometry; type: functional; design: scale not given: the % may be the effect or the level left
Enterococcus faecalis = experiment: Antimicrobial activity against Enterococcus faecalis CCM 4224 up to 200 uM after 24 to 48 hrs by broth microdilution method; type: functional, organism-based
Staphylococcus aureus [25] = experiment: Antimicrobial activity against Staphylococcus aureus CCM 3953 up to 200 uM after 24 to 48 hrs by broth microdilution method; type: functional, organism-based
Escherichia coli [26] = experiment: Antimicrobial activity against Escherichia coli CCM 3954 up to 200 uM after 24 to 48 hrs by broth microdilution method; type: functional, organism-based
Pseudomonas aeruginosa [27] = experiment: Antimicrobial activity against Pseudomonas aeruginosa CCM 395 up to 200 uM after 24 to 48 hrs by broth microdilution method; type: functional, organism-based
Staphylococcus aureus [28] = experiment: Antimicrobial activity against methicillin-resistant Staphylococcus aureus MRSA 4591 up to 200 uM after 24 to 48 hrs by broth microdilution method; type: functional, organism-based
[29] = system: Staphylococcus haemolyticus; experiment: Antimicrobial activity against methicillin-resistant Staphylococcus haemolyticus A1/16568 up to 200 uM after 24 to 48 hrs by broth microdilution method; type: functional, organism-based
Escherichia coli [30] = experiment: Antimicrobial activity against multidrug-resistant Escherichia coli C/16702 up to 200 uM after 24 to 48 hrs by broth microdilution method; type: functional, organism-based
Pseudomonas aeruginosa [31] = experiment: Antimicrobial activity against multidrug-resistant Pseudomonas aeruginosa A/16575 up to 200 uM after 24 to 48 hrs by broth microdilution method; type: functional, organism-based
Candida parapsilosis = experiment: Antifungal activity against Candida parapsilosis up to 200 uM after 24 to 48 hrs by broth microdilution method; type: functional, organism-based
[32] = Metal chelating activity of the compound assessed as formation of Co2+ complex by UV-vis spectrometry; type: physicochemical
[33] = Metal chelating activity of the compound assessed as formation of Cu2+ complex by UV-vis spectrometry; type: physicochemical
[34] = Metal chelating activity of the compound assessed as formation of Fe3+ complex by UV-vis spectrometry; type: physicochemical
[35] = Metal chelating activity of the compound assessed as formation of Zn2+ complex by UV-vis spectrometry; type: physicochemical
[36] = Metal chelating activity of the compound assessed as formation of Mg2+ complex by UV-vis spectrometry; type: physicochemical
[37] = Metal chelating activity of the compound assessed as formation of Fe2+ complex by UV-vis spectrometry; type: physicochemical
[38] = Metal chelating activity of the compound assessed as formation of Mn2+ complex by UV-vis spectrometry; type: physicochemical
[39] = Metal chelating activity of the compound assessed as formation of Cr3+ complex by UV-vis spectrometry; type: physicochemical
Nucleic Acid [40] = experiment: Binding affinity to DNA (unknown origin) assessed as DNA intercalation by UV-visible spectrophotometry in presence of Co2+; type: nucleic-acid assay
Nucleic Acid [41] = experiment: Binding affinity to DNA (unknown origin) assessed as DNA intercalation by UV-visible spectrophotometry in presence of Cu2+; type: nucleic-acid assay

Cc1ccc(O)c(/C=N/NC(=O)c2ccc3c4c(ccc3c2)N2Cc3c(ccc5cc(C(=O)N/N=C/c6cc(C)ccc6O)ccc35)N(C4)C2)c1
Activity (Nucleic Acid [1]): Active
Ratio IC50 (BJ [2]): 0.8
Ratio IC50 (K562 [3]): 0.5
Ratio IC50 (BJ [4]): 0.4
Ratio IC50 (A549 [5]): 0.9
Ratio IC50 (A549 [6]): 0.9
Ratio IC50 (BJ [7]): 0.8
Ratio IC50 (HCT-116 [8]): 0.8
Ratio IC50 (BJ [9]): 1.1
Ratio IC50 (HCT-116 [10]): 1.1
IC50 [11]: 5360 nM
IC50 (K562 [12]): 900 nM
IC50 [13]: 620 nM
IC50 [14]: 450 nM
Activity (CCRF-CEM [15]): 14.09%
Activity (CCRF-CEM [16]): 54.07%
Activity (CCRF-CEM [17]): 38.43%
Activity (CCRF-CEM [18]): 44.83%
Activity (CCRF-CEM [19]): 14.65%
Activity (CCRF-CEM [20]): 14.79%
Activity (CCRF-CEM [21]): 1.04%
Activity (CCRF-CEM [22]): 0.22%
Activity (CCRF-CEM [23]): 5.17%
Activity (CCRF-CEM [24]): 26.44%
Activity (Enterococcus faecalis): inactive
Activity (Staphylococcus aureus [25]): inactive
Activity (Escherichia coli [26]): inactive
Activity (Pseudomonas aeruginosa [27]): inactive
Activity (Staphylococcus aureus [28]): inactive
Activity [29]: inactive
Activity (Escherichia coli [30]): inactive
Activity (Pseudomonas aeruginosa [31]): inactive
Activity (Candida parapsilosis): inactive
Activity [32]: Active
Activity [33]: Active
Activity [34]: Active
Activity [35]: Active
Activity [36]: Not Active
Activity [37]: Not Active
Activity [38]: Not Active
Activity [39]: Not Active
Activity (Nucleic Acid [40]): Active
Activity (Nucleic Acid [41]): Active

O=C(NN=C(c1ccccn1)c1ccccn1)c1ccc2c3c(ccc2c1)N1Cc2c(ccc4cc(C(=O)NN=C(c5ccccn5)c5ccccn5)ccc24)N(C3)C1
Activity (Nucleic Acid [1]): Active
Ratio IC50 (BJ [2]): 1.7
Ratio IC50 (K562 [3]): 2.4
Ratio IC50 (BJ [4]): 2.8
Ratio IC50 (A549 [5]): 0.8
Ratio IC50 (A549 [6]): 0.8
Ratio IC50 (BJ [7]): 3.4
Ratio IC50 (HCT-116 [8]): 3.4
Ratio IC50 (BJ [9]): 2
Ratio IC50 (HCT-116 [10]): 2
IC50 [11]: 2080 nM
IC50 (K562 [12]): 640 nM
IC50 [13]: 460 nM
IC50 [14]: 780 nM
Activity (CCRF-CEM [15]): 12.04%
Activity (CCRF-CEM [16]): 24.51%
Activity (CCRF-CEM [17]): 3.63%
Activity (CCRF-CEM [18]): 61.24%
Activity (CCRF-CEM [19]): 10.49%
Activity (CCRF-CEM [20]): 28.23%
Activity (CCRF-CEM [21]): 0.53%
Activity (CCRF-CEM [22]): 1.72%
Activity (CCRF-CEM [23]): 55.69%
Activity (CCRF-CEM [24]): 55.9%
Activity (Enterococcus faecalis): inactive
Activity (Staphylococcus aureus [25]): inactive
Activity (Escherichia coli [26]): inactive
Activity (Pseudomonas aeruginosa [27]): inactive
Activity (Staphylococcus aureus [28]): inactive
Activity [29]: inactive
Activity (Escherichia coli [30]): inactive
Activity (Pseudomonas aeruginosa [31]): inactive
Activity (Candida parapsilosis): inactive
Activity [32]: Active
Activity [33]: Active
Activity [34]: Active
Activity [35]: Active
Activity [36]: Not Active
Activity [37]: Not Active
Activity [38]: Not Active
Activity [39]: Not Active
Activity (Nucleic Acid [40]): Active
Activity (Nucleic Acid [41]): Active
